Redox H2O2 prof: compounds producing H2O2 with reducing agent – biochemical, NIH compound library profiling, artefact control for MLSCN library redox annotation, primary screen; 0.03% of 200,000 active; activation, % at 10 µM; DTT-dependent redox cycling H2O2, phenol red/HRP absorbance; 100% = 100 µM peroxide control, 0% = buffer;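 active = activation of at least 50% relative to the plate's high and low controls in the primary single-dose screen; inactive = activation below 50%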;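 also: compound incubated with DTT at 0.8 mM final as the reducing agent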
p97 inhibitor: inhibitors of human p97 ATPase, primary screen, biochemical. 0.42% of 220,000 active. Transitional endoplasmic reticulum ATPase (Homo sapiens), P55072. recombinant p97 ATPase, Kinase-Glo ATP luminescence, 3 h. AID 1481, 2009. inhibition, % at 8 µM; in the data active = inhibition above about 15%;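 also: 0% = DMSO vehicle and 100% = wells lacking enzyme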
ROMK mod: ROMK potassium channel modulators, primary screen, cell-based, thallium flux, MLSMR library | B-score at 10 µM | Tet-inducible ROMK, thallium flux fluorescence; actives lie on both sides | 2% of 130,000 active;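 active = signal ratio slope over the read window, or its plate-corrected B-score, at least 3 SD from the plate mean, either direction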;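 also: B-score of the F/F0 ratio slope over 7 to 12 s after thallium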
Target sequence (P48048 whole entry, looked up): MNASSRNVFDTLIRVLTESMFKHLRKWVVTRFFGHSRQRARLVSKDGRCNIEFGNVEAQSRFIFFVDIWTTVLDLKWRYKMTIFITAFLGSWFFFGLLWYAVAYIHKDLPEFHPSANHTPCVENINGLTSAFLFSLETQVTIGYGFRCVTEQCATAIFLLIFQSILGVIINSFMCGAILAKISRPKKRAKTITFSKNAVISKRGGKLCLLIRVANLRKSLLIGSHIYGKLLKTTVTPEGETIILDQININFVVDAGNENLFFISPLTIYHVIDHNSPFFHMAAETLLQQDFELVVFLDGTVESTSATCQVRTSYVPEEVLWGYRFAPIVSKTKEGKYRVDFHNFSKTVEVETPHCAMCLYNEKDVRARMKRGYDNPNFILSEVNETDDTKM
PKD1 kinase inh: inhibitors of human PKD1 kinase, biochemical, fluorescence polarization; Serine/threonine-protein kinase D1 (Homo sapiens), Q15139; inhibition, % (no concentration beside the values); 0.056% of 200,000 active; PKD1 kinase fluorescence polarization assay; AID 797, 2007; in the data active = inhibition above about 50%
Cl transport mod: KCC2 cotransporter modulators, thallium flux, primary screen, cell-based, HEK293 KCC2, FluoZin-2 fluorescence, MLSMR; Solute carrier family 12 member 5 (Homo sapiens), Q9H2X9; KCC2 cells, thallium flux FluoZin-2 fluorescence; B-score of Tl+ flux slope (higher = more flux/activation; lower = inhibition) at 10 µM; 2.2% of 190,000 active;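 active = thallium flux slope and its plate-corrected score both differing from the plate sample mean at a set confidence after two filtering rounds, in either direction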;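 also: slope of fluorescence scaled to starting intensity during 10 to 20 s after thallium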
Mdm2 ligase inh: MDM2-luciferase reporter signal enhancers, primary screen, MDM2 E3 ligase inhibitor project, cell-based, luminescence, 1536-well; E3 ubiquitin-protein ligase Mdm2 (Homo sapiens), Q00987; cell-based MDM2 ubiquitination luciferase reporter, 2 h; 0 = plate control, 100 = twice control, blank-subtracted; signal enhancement, % at 5 µM; 0.11% of 210,000 active;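 active = signal enhancement of 30% or more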;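 also: luminescence tracks abundance of the self-degrading MDM2-luciferase fusion protein; higher signal means inhibition of MDM2 E3 ligase activity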
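Test system: mammalian cells stably expressing self-ubiquitinating, self-degrading MDM2 E3–luciferase fusion; Amount: 2000 cells in each well; Medium: DMEM; Schedule: 4 h settle plus 2 h compound, 37 °C; Technique: SteadyLite luciferase luminescence after 15 min room-temperature reagent incubation; Benchmarks: plate control and blank wells.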
KCC2 sec1: KCC2 modulators in sodium-free buffer, confirmation, cell-based, HEK293 KCC2, thallium flux, secondary assay. 15% of 3,700 active. shares compounds with Cl transport mod. FluoZin2 fluorescence; stronger effect = higher value. normalised thallium flux (F/F0 slope) at 10 µM;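 active = thallium flux slope above the same plate's solvent-only control mean plus 3 SD; inconclusive = the two replicate wells disagree; inactive = no significant difference from solvent-only control wells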
KCC2 bumet counter: thallium flux persisting under bumetanide in KCC2 cells, confirmation, counter-screen for KCC2 modulator project, cell-based, HEK293 KCC2, FluoZin2, secondary assay 3; shares compounds with Cl transport mod; HEK293-KCC2 + bumetanide/ouabain; stronger effect = higher value; normalized thallium flux at 10 µM; 49% of 3,700 active;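 active = thallium entry rate above the same plate's blocked-transporter control wells by more than 3 SD; inconclusive = the two repeat wells disagree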;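 also: raw slope of fluorescence over initial fluorescence between 10 and 20 s after thallium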
KCC2 secondary2: KCC2 modulators without ouabain present, confirmation, cell-based, HEK293 KCC2, thallium flux, FluoZin2, secondary assay 2 | shares compounds with Cl transport mod | normalized thallium flux at 10 µM | thallium flux FluoZin2 fluorescence; actives lie on both sides; F/F0 rise rate, 10–20 s post-thallium | 23% of 3,700 active;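 active = thallium flux slope more than 3 SD above or below the plate's solvent-only control mean, mostly below; inconclusive = the two repeat wells disagreed; inactive = no significant shift from solvent-only controls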;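 also: raw slope with 0.1% DMSO as baseline and bumetanide as block control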
HEK293 Tl flux: thallium flux modulation in parental HEK cells, confirmation, counter-screen for KCC2 modulator project, cell-based, counterscreen 1; shares compounds with Cl transport mod; HEK293 parental cells, thallium flux FluoZin2, ouabain; baseline-ratio fluorescence slope, 10–20 s after thallium; thallium flux rate (normalised fluorescence) at 10 µM; 46% of 3,700 active; AID 1716, 2009;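 active = thallium flux rate significantly above the same plate's solvent-only control wells, beyond their mean plus 3 SD; inconclusive = the two replicate wells gave conflicting results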
KCC2 ouabain: KCC2 inhibitors and activators, ouabain retest, confirmation, HEK-KCC2 cells | 48% of 3,700 active | HEK293-KCC2, thallium flux FluoZin2 fluorescence; bidirectional: low = inhibitor, high = activator | AID 1717, 2009 | shares compounds with Cl transport mod | raw Tl+ flux slope (below DMSO = inhibition, above = activation) at 10 µM;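 active = thallium flux slope beyond 3 SD from same-plate DMSO control mean in most replicates, usually higher, sometimes lower; inconclusive = repeat tests gave conflicting results; inactive = no significant difference from controls in most replicates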;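 also: slope of initial-normalized fluorescence between seconds 10 and 20 after thallium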
HEK counter2: native HEK Tl+ uptake effects, second counter-screen – HEK cells, counterscreen 2, counter-screen for KCC2 modulator project, confirmation. shares compounds with Cl transport mod. HEK293 parental, thallium flux FluoZin-2 fluorescence slope. thallium flux slope at 10 µM. 33% of 3,700 active. AID 1718, 2009;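 active = thallium flux slope above the same plate's solvent-control mean plus 3 SD in both duplicate wells; inconclusive = duplicate wells that disagreed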;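 also: run without ouabain in cells lacking the KCC2 cotransporter; slope of fluorescence scaled to its starting value between 10 and 20 s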
* hit, by the source's call; ? = inconclusive; · = no result shown. Shown are actives, neighbours in structure and some others; about 3.4% of the full set was active somewhere.

SMILES	Redox H2O2 prof	p97 inhibitor	ROMK mod	PKD1 kinase inh	Cl transport mod	Mdm2 ligase inh	KCC2 sec1	KCC2 bumet counter	KCC2 secondary2	HEK293 Tl flux	KCC2 ouabain	HEK counter2
COC(=O)Cc1[nH]n(-c2nc3ccccc3s2)c(=O)c1C(C)=Nc1ccc(Cl)cc1	·	1.1	·	·	7.45*	-58.9	0.00873	0.0143*	0.0299	0.0126*	?	?
Fc1ccc(NC(=S)N/N=C/c2ccc(F)c(F)c2)cc1	0.2	-3.1	0.133	-1.6	26.6*	-8.6	0.0162*	0.063*	0.0311	0.0223*	0.0439*	0.013*
COc1ccc(-c2nc(-c3cccs3)c(-c3cccs3)[nH]2)cc1OC	0.0	6.3	-1.81	-1.6	-0.719	-2.9	·	·	·	·	·	·
COc1ccc(C)cc1-n1c(SCC(=O)Nc2cccc(C(=O)O)c2)nc2ccccc2c1=O	·	-3.3	·	·	-0.798	-5.6	·	·	·	·	·	·
O=C(N=Nc1c(O)[nH]c2ccccc12)c1cccc(S(=O)(=O)Nc2ccccc2Cl)c1	-0.7	3.2	-0.162	1.7	0.593	-9.8	·	·	·	·	·	·
Oc1ccc(N=Nc2ccc3c(c2)OCO3)c2ccccc12	·	7.7	·	·	9.01*	·	0.0155	0.0107*	0.028	0.0115*	0.0202*	0.012
O=C(NCc1ccccc1)c1nc2c(nnn2Cc2cccc(Cl)c2)c(=O)[nH]1	2.1	-5.6	·	-2.8	-5.13*	2.9	0.00596	0.00553	0.0236*	0.00625*	0.013*	?
O=C(/C=C/c1ccccc1)Nc1scc(-c2ccccc2)c1C(=O)O	1.9	6.2	0.252	-5.2	-7.05*	-24.2	0.00916	?	0.0265*	0.00796	0.0135*	0.0108
CCOC(=O)c1nnn(CC(=O)NC(=O)Nc2cccc(CC)c2)c1C(=O)OCC	0.6	0.7	-0.133	0.3	0.0059	5.8	·	·	·	·	·	·
O=C(c1ccc(-c2ccccc2)cc1)C1CCCN(Cc2ccncc2)C1 (stereo not given)	-0.3	-0.1	-1.64	2.0	-4.08*	·	0.00691	0.00495	0.0253*	0.00795	?	0.0113
CCOC(=O)C1(Cc2cccc(OC)c2)CCN(CC=C(C)C)CC1	0.2	1.4	-0.0894	-0.8	0.194	-1.8	·	·	·	·	·	·
CN(CC(=O)N1CCN(c2ncccn2)CC1)S(=O)(=O)c1ccc(Cl)cc1	-0.4	7.6	1.7	-1.8	0.397	-2.1	·	·	·	·	·	·
S=c1[nH]nc(-c2ccco2)n1/N=C/C(Cl)=C/c1ccccc1	·	2.1	·	·	33.9*	-2.7	0.0163*	0.139*	0.0377	0.0289*	0.0671*	0.0149*
C=C(C)Cn1c(CCCNC(=O)CC)nc2ccccc21	1.2	1.1	·	-10.2	-4.97*	·	0.00848	0.00652	0.0328	0.00786	0.0233	0.0107
Cc1ccccc1NC(=S)N/N=C/C(C)c1ccccc1 (stereo not given)	0.0	2.6	-0.864	6.2	13.6*	-26.6	0.00506	0.0267*	0.0322	0.0151*	?	0.0181*
CC(C)NC(=O)COC(=O)c1cncc(Br)c1	0.2	3.9	0.279	-1.7	-0.312	0.8	·	·	·	·	·	·
O=C(NC(=S)Nc1nc(-c2cccc([N+](=O)[O-])c2)cs1)c1cc(Cl)ccc1Cl	-0.9	5.6	0.00847	1.4	6.07*	5.7	0.00966	0.0106*	0.0316	0.00881*	0.027*	0.0104*
CCC1=NN2C(=N)/C(=C\c3cccn3-c3cccc(Cl)c3)C(=O)N=C2S1	-0.7	-0.3	1.86	-1.8	8.8*	-1.5	0.0167	0.0503*	?	0.0209*	0.0263*	0.0212*
Cc1cccc(-n2nnnc2SC(C)C(=O)NCCC2=CCCCC2)c1 (stereo not given)	-0.7	-6.5	-0.389	3.0	·	-1.3	·	·	·	·	·	·
COC(=O)c1cc2c(ccn2-c2ccc(F)cc2)n1CC(=O)N1CCN(C(=O)c2ccco2)CC1	-0.6	-0.7	0.18	10.8	-6.69*	21.1	?	?	0.0279*	0.00953*	?	0.0104
COc1cccc(-n2cn[nH]c2=S)c1	-0.6	5.3	1.67	-2.0	0.178	-14.2	·	·	·	·	·	·
O=C(NC(=S)N1CCN(C/C=C/c2ccccc2)CC1)c1ccc(Cl)nc1	·	6.2	·	·	68.2*	-9.4	0.00775	0.0802*	0.0625*	0.0562*	0.0668*	0.0543*
Cc1ccccc1-n1c(=O)c2c(n3cnnc13)-c1ccccc1CC21CCCCC1	-3.8	-1.8	·	-9.9	-0.813	-9.4	·	·	·	·	·	·
Cc1cccc(S(=O)(=O)NCCc2cn3ccccc3n2)c1	-0.2	9.0	0.301	-4.3	-0.128	-6.9	·	·	·	·	·	·
O=C(O)c1ccc(N/N=C/c2ccc(-c3ccccc3Cl)o2)cc1	·	3.7	·	·	-0.311	-39.3	·	·	·	·	·	·
CC(=O)c1cccc(N(C(=O)Cn2nnc3ccccc32)C(C(=O)NCc2ccccc2)c2ccccn2)c1 (stereo not given)	-0.1	4.1	0.297	2.0	-0.25	-14.7	·	·	·	·	·	·
